Assay results from ChEMBL document CHEMBL4680135, “Design, synthesis and biological evaluation of indole-2-carboxylic acid derivatives as IDO1/TDO dual inhibitors” (Eur J Med Chem, 2020).
The source made the active and inactive calls. No cut-off for these calls is given here.

Experiments:
A 172 [1] = test: Inhibition of IDO1/TDO in IFNgamma-stimulated human A172 cells assessed as reduction in kynurenine formation at 50 uM using L-tryptophan as substrate incubated for 48 hrs by microplate reader analysis relative to control; type: cell-based
Method in brief: (§1)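 A172 cells seeded at 4×10^4/well, next day given compound in 10% serum medium with IFNγ (final 100 ng/mL) and Trp (final 1 mmol/L), 48 h. Supernatant treated with 30% (w/v) TCA, heated 65 °C 15 min, mixed with 2% p-dimethylaminobenzaldehyde in acetic acid; kynurenine pigment read at 490 nm.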

[2] = target: Indoleamine 2,3-dioxygenase 1 (Homo sapiens, UniProt P14902); test: Inhibition of recombinant human IDO1 assessed as reduction in kynurenine formation using L-tryptophan as substrate incubated for 45 mins by microplate reader assay
Indoleamine 2,3-dioxygenase 1, sequence (P14902 whole entry): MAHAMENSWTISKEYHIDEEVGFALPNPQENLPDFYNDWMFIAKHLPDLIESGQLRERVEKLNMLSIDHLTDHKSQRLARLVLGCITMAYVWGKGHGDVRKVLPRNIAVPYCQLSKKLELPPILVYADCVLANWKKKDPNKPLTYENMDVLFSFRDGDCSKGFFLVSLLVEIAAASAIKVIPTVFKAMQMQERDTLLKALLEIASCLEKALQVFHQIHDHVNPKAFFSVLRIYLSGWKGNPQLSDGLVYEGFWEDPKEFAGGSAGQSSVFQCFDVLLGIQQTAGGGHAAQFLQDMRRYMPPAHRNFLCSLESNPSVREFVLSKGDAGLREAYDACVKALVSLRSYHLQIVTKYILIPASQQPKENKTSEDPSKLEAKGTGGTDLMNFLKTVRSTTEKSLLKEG

B16-F10 [3] = test: Antitumor activity against mouse B16F10 cells xenografted in C57BL/6 mouse assessed as tumor growth inhibition at 100 mg/kg, po administered for 19 consecutive days relative to control; type: functional; settings: 456 h, time 19 day, read-out: TGI
Method in brief: (§2)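 B16F10 melanoma cells harvested in saline; 1×10^6 cells injected subcutaneously into C57BL/6 mice on day 0. Mice randomized; daily oral dosing from day 1, compound in 0.5% CMC-Na, vehicle controls given 0.5% CMC-Na orally; cyclophosphamide 100 mg/kg i.p. as reference group.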

[4] = target: Tryptophan 2,3-dioxygenase (Homo sapiens, UniProt P48775); test: Inhibition of recombinant human TDO assessed as reduction in kynurenine formation using L-tryptophan as substrate incubated for 45 mins by microplate reader assay
Tryptophan 2,3-dioxygenase, sequence (P48775 whole entry): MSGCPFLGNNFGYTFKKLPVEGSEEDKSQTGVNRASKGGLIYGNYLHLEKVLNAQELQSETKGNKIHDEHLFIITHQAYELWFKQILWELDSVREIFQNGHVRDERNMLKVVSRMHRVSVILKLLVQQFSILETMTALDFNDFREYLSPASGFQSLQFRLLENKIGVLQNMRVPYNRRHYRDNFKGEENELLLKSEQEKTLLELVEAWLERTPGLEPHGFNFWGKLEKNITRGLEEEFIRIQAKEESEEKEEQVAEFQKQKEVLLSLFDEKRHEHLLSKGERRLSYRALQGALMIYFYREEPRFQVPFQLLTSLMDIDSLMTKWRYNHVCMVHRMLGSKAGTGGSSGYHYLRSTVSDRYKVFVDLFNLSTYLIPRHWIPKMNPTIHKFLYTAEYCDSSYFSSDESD
Method in brief: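 Purified recombinant human TDO (0.05 μM) in 100 mM potassium phosphate pH 6.5 with 40 mM neutralized ascorbate, 200 μg/mL catalase, 20 μM methylene blue, L-Trp substrate and compound; 37 °C, 45 min. Stopped with 30% TCA, 65 °C 15 min, then 2% p-dimethylaminobenzaldehyde in acetic acid; absorbance 490 nm; IC50 by curve fitting.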

T-lymphocyte = test: Reversal of IDO1/TDO-mediated suppression of mouse T-lymphocyte proliferation assessed as increase in mytomycin C treated LLC cells stimulated T-cells proliferation at 10 uM incubated for 3 days by Cell Titer Glo luminescent cell viability assay; type: cell-based; settings: time 3.0 day
Method in brief: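 Responder T lymphocytes from BALB/c mouse splenocytes (1×10^5/well) in RPMI 1640 with 10% FBS co-cultured with 1×10^4 LLC stimulator cells pretreated with mitomycin C (final 25 µg/mL, 37 °C, 1 h, washed thrice), plus compound; 37 °C, 5% CO₂, 3 days. Proliferation by CellTiter-Glo luminescence; mean of three replicate wells with SEM.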

[5] = Toxicity in C57BL/6 mouse xenografted with mouse B16F10 cells assessed as body weight loss at 50 to 100 mg/kg, po administered for 19 consecutive days; type: organism-based; settings: in vivo, 456 h, dose 50-100 mg/kg, time 19 day
Method in brief: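 B16F10 cells (1×10^6) implanted subcutaneously in C57BL/6 mice on day 0; daily oral treatment from day 1 with compound suspended in 0.5% CMC-Na, vehicle group receiving 0.5% CMC-Na. Body weight of treated mice compared against vehicle control group.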

A 172 [6] = test: Inhibition of IDO1/TDO in IFNgamma-stimulated human A172 cells assessed as reduction in kynurenine formation at 100 uM using L-tryptophan as substrate incubated for 48 hrs by microplate reader analysis relative to control; type: cell-based; method in brief: as §1
B16-F10 [7] = test: Antitumor activity against mouse B16F10 cells xenografted in C57BL6 mouse assessed as tumor growth inhibition at 50 mg/kg, po administered for 19 consecutive days relative to control; type: functional; settings: 456 h, time 19 day, read-out: TGI; method in brief: as §2

| IC50 [2] | IC50 [4] | Structure (SMILES) | inhibition (A 172 [1]) | inhibition in vivo at 100 mg/kg (B16-F10 [3]) | Activity (T-lymphocyte) | Activity [5] | inhibition (A 172 [6]) | inhibition in vivo at 50 mg/kg (B16-F10 [7]) |
| --- | --- | --- | --- | --- | --- | --- | --- | --- |
| 3.18 µM | 7.12 µM | COc1cc(Nc2cc(NC(C)=O)cc3[nH]c(C(=O)O)cc23)cc(OC)c1OC | 55.9% | 44.7% | Active | Non-Toxic | 77.7% | 43.2% |
| 10 µM | 5.24 µM | CC(=O)Nc1cc(Nc2ccc(F)c(OCc3ccccc3)c2)c2cc(C(=O)O)[nH]c2c1 | – | – | – | – | – | – |
| 35.6 µM | 22.5 µM | Cc1cc(Nc2ccc(F)c(Cl)c2)c2cc(C(=O)O)[nH]c2c1 | – | – | – | – | – | – |
| 3.41 µM | 3.62 µM | COc1ccc(Nc2cc(NC(C)=O)cc3[nH]c(C(=O)O)cc23)cn1 | – | – | – | – | – | – |
| 3.09 µM | 6.46 µM | CC(=O)Nc1cc(Nc2ccc(F)c(OC(C)C)c2)c2cc(C(=O)O)[nH]c2c1 | – | – | – | – | – | – |
| 22.2 µM | 23.3 µM | COc1cc(Nc2ccc(F)c3[nH]c(C(=O)O)cc23)cc(OC)c1OC | – | – | – | – | – | – |
